Laboratory results as given in paper PMC7951180 (Nature cell biology, 2020).

Columns and labels:
mdx mice = experiment: IF staining of DMD and Ub-DMD in QUA of mdx mice with PPMO23 exon skipping; assay type: in vivo, mouse; conditions: PPMO23 15 mg/kg i.v. biweekly alone, or with AGR-H19 10 mg/kg s.q. every three days or Nifenazone 10 mg/kg i.p. daily; 4 to 24 weeks of age; n=5
In short: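 Controls were male C57BL/10J mice on scramble RNA plus vehicle, and mdx mice on scramble. Quadriceps were immunostained for DMD and Ub-DMD, and intensity was scored as average intensity × percentage positive cells. Mean±SD, n=5/condition, one-way ANOVA.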

Dmd C3333Y mice [1] = experiment: Echocardiography; assay type: in vivo, mouse; conditions: 4 to 24 weeks of age, AGR mimics 10 mg/kg subQ every three days, Nifenazone 10 mg/kg i.p. daily, n=5
In short: (§1)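 Male and female Dmd WT and Dmd C3333Y mice were dosed from 4 weeks to 16 or 24 weeks of age. […] Groups were randomised by age and sex. Left ventricular values or cardiac fibrotic area percentage are reported as mean±SD, n=5/group, one-way ANOVA.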

Pharmacokinetics = assay type: in vivo, mouse; conditions: biotin-labeled, 10 mg/kg single dose, wild type C57BL/6 mice, 3–72 hours; dot-blot, n=5 animals per time point
In short: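 A single 10 mg/kg dose of biotinylated H19 mimic (i.p. or subQ) or AGR-H19 (subQ) was given to wild type C57BL/6 mice. Muscle, heart, liver, kidney and lung were taken at 3, 12, 24, 48 or 72 h. Small RNA was dot-blotted against a 2-fold standard series of 1 μg–1 pg and detected with streptavidin-HRP. Levels are given as ng/g tissue, with PK parameters from nonlinear regression. n=5/time point.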

Dmd C3333Y mice [2] = experiment: Fibrotic area in the heart of treated Dmd C3333Y mice; assay type: in vivo, mouse; conditions: 4 to 24 weeks of age, AGR mimics 10 mg/kg subQ every three days, Nifenazone 10 mg/kg i.p. daily, n=5
In short: as §1

Body weight measurement = assay type: in vivo, mouse; conditions: Dmd C3333Y mice from 4 weeks of age; AGR mimics 10 mg/kg subQ every three days; Nifenazone 10 mg/kg i.p. daily
In short: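 Weighed weekly in male Dmd WT (scramble- or vehicle-treated) and Dmd C3333Y mice during dosing from 4 weeks of age, to 16 weeks for the i.p. drug arm. AGR-Scr and AGR-H19 mut served as control mimics. Mean±SD, n=5 mice/group, two-way ANOVA.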

Dmd C3333Y mice [3] = experiment: Forelimb grip strength test of treated Dmd C3333Y mice; assay type: in vivo, mouse; conditions: AGR mimics 10 mg/kg subQ every three days, Nifenazone 10 mg/kg i.p. daily
Dmd C3333Y mice [4] = experiment: IF staining of DMD and Ub-DMD; assay type: in vivo, mouse; conditions: Dmd C3333Y mice QUA, AGR mimics 10 mg/kg subQ every three days, Nifenazone 10 mg/kg i.p. daily, n=5
In short: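 Quadriceps sections from Dmd WT and Dmd C3333Y mice on control or test mimics, vehicle, or daily i.p. drug were immunostained for DMD and Ub-DMD (Lys3584). Intensity was quantified from average staining intensity and percentage of positively stained cells. Mean±SD, n=5 animals/group, one-way ANOVA.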

Blood biochemistry = assay type: in vivo, mouse; conditions: Dmd C3333Y mice from 4 weeks of age; AGR mimics 10 mg/kg subQ every three days; Nifenazone 10 mg/kg i.p. daily
indicated genes = experiment: RT-qPCR of indicated genes and microRNAs; conditions: Dmd C3333Y QUA; 10 mg/kg subQ every three days
[5] = Serum IGF1 and IGF2 concentration; assay type: in vivo, mouse; conditions: Dmd C3333Y mice; 10 mg/kg subQ every three days
In short: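 Serum IGF1 and IGF2 were measured in Dmd WT and Dmd C3333Y mice under the treatment arms. AGR mimics were dosed from 4 weeks of age to 16 or 24 weeks. Mean±SD, n=5 mice/group, one-way ANOVA.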

hiPS-SkMCs [6] = experiment: Immunoprecipitation and immunoblotting in hiPS-SkMCs; assay type: cell-based, human; conditions: IB; for Ub-DMD in K3584R mutant knockin BMD iPS-SkMCs: GM04981 K3584R
hiPS-SkMCs [7] = experiment: IF staining / IB of DMD and Ub-DMD; assay type: cell-based, human; conditions: iPS-SkMCs and iPS-CMs derived from BMD patients; Nifenazone 10 μM, 72 hours
In short: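 Skeletal muscle cells came from iPSCs reprogrammed from fibroblasts of a healthy donor (GM09503) and four BMD donors (GM04981, GM02298, GM05089, GM04569). iPSCs were kept feeder-free on Matrigel in mTeSR1. For IF, myoblasts on collagen I-coated coverslips grew to confluence, then spent 4 days in myotube medium before 4% paraformaldehyde fixation. IF intensity combined average staining and percentage of positive cells; n=5 independent experiments, two-way ANOVA. Immunoblots were repeated twice.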

TRIM63 = TRIM63 (Homo sapiens, UniProt Q969Q1); experiment: Screen of small molecule inhibitors targeting TRIM63; assay type: biochemical; conditions: library of 2027 bioactive compounds; Ub-DMD (Lys3584) antibody, OD450
In short: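 The library screen measured DMD poly-ubiquitination by sandwich ELISA, with His6-TUBE capture and Ub-DMD (Lys3584) antibody detection read at OD450. Background-subtracted mean absorbance per compound was normalised to DMSO-treated samples and expressed as log2 fold change.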

TRIM63, sequence (Q969Q1 whole entry): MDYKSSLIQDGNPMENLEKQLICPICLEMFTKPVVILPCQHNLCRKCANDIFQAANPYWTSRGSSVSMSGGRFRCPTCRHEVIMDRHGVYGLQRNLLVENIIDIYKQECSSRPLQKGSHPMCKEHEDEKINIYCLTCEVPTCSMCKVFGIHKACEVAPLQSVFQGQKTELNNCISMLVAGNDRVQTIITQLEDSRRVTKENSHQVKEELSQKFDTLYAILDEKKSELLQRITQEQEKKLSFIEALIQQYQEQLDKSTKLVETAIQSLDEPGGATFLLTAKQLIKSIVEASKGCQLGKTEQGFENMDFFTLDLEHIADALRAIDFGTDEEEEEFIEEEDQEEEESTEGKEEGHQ

| Compound | Dystrophin protein in skeletal muscle of mdx mice (mdx mice) | Ub-DMD (poly-Ub) in skeletal muscle of mdx mice (mdx mice) | Heart function (left ventricular ejection fraction and fraction shortening) (Dmd C3333Y mice [1]) | Amount in skeletal and cardiac muscles after dosing (Pharmacokinetics) | Fibrotic area in the heart (Dmd C3333Y mice [2]) | Body weight (Body weight measurement) | Muscle strength (Dmd C3333Y mice [3]) | Dystrophin level in skeletal muscle (Dmd C3333Y mice [4]) | Ub-DMD level in skeletal muscle (Dmd C3333Y mice [4]) | Liver or kidney function (Blood biochemistry) | Expression status of microRNAs tested (indicated genes) | Serum IGF1/IGF2 [5] | Ub-DMD in K3584R mutant knockin BMD iPS-SkMCs (hiPS-SkMCs [6]) | Dystrophin protein stability (hiPS-SkMCs [7]) | Status of Ub-DMD (Lys3584) (hiPS-SkMCs [7]) | Ub-DMD in hiPS-SkMCs upon NIF treatment (hiPS-SkMCs [6]; vehicle or NIF) | Inhibition of the enzymatic activities of TRIM63 in vitro (screen) (TRIM63) |
| --- | --- | --- | --- | --- | --- | --- | --- | --- | --- | --- | --- | --- | --- | --- | --- | --- | --- |
| RXRRBRRXRRBRXB [PPMO23] | partially restored | robust | – | – | – | – | – | – | – | – | – | – | – | – | – | – | – |
| N-terminal-ELTNEIPAELTNEIPA-Linker-5'-[2’-F-C][2’-F-U][2’-F-C][2’-F-U][2’-F-U][2’-F-U][2’-F-G][2’-F-U][2’-F-U][2’-F-U][2’-F-C][2’-F-U][2’-F-G][2’-F-A][2’-F-G][2’-F-C][2’-F-U][2’-F-U][2’-F-U][2’-F-C][2’-F-C][2’-F-U][2’-F-G][2’-F-U][2’-F-C][2’-F-U][2’-F-U][2’-F-U][2’-F-C][2’-F-C]-3' [AGR-H19] | significantly increased | reduced | increased | substantial amount | reduced | minimal effects | improved | elevated | reduced | minimal effects | minimal effects | minimal effects | minimally affected | – | – | – | – |
| Cc1c(NC(=O)c2cccnc2)c(=O)n(-c2ccccc2)n1C [Nifenazone] | significantly increased | reduced | improved | – | reduced | minimally affected | significantly improved | restored | decreased | minimally affected | – | – | minimally affected | stabilized dystrophin | attenuated | inhibited | effective inhibition |
